# Screens (PubChem)
# Sampled rows, rich in hits. Any-hit rate of the full collection: about 3.3%.
# SENP1 FRET inh: inhibitors of human SENP1 SUMO protease catalytic domain; Q9P0U3; hit rate 0.21% among 360,000; recombinant SENP1 catalytic domain, CyPet-SUMO1-YPet FRET cleavage; inhibition, % at 10 µM;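 active means inhibition at least 30% at 10 µM, raw YFP signal under a set limit, fluorescence ratio 0.5 to 1.5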;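 further: 0% = enzyme with DMSO and 100% = no enzyme wells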
# Target sequence (Q9P0U3 419-644 limits assumed): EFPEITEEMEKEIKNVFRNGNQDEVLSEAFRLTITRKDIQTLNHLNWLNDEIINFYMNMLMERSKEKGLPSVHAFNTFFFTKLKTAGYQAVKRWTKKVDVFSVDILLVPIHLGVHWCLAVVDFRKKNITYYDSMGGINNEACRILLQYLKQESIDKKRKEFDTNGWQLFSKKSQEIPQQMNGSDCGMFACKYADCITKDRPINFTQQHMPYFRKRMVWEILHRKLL
#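 Test system: hSENP1 catalytic domain, recombinant; Amount: 20 pM final SENP1 enzyme; Medium: Tris pH 8 buffer plus EDTA, NaCl, BME, BSA, NP40, catalase; Schedule: 50 min enzyme reaction, room temperature, light-protected; Technique: FRET fluorescence in CFP and YFP emission channels; Controls: no-enzyme wells low, DMSO-plus-enzyme wells high control.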
# NRP1-CendR mod: NRP-1/CendR interaction modulation; hit rate 0.85% among 360,000; FAM-RPARPAR peptide binding to NRP-1, fluorescence polarization; inhibition, % at 25 µM; O14786;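 active means inhibition or corrected inhibition above about 18%, plus a signal ratio from 0.5 to 1.5, limit read from the data, passing the limit was not always enough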
# SENP6 inh: inhibitors of human SENP6 protease | Q9GZR1 | Recombinant SENP6 catalytic domain, aminoluciferin luminescence | inhibition, % at 10 µM | hit rate 1.8% among 330,000 | AID 2599;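 active means inhibition above about 50% at the single tested dose, limit read from the data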;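 further: plate controls were DMSO wells with enzyme for no effect and DMSO wells lacking enzyme for full effect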
# SENP8 block-1: SENP8 (human) protease inhibition | hit rate 0.64% among 360,000 | Q96LD8 | inhibition, % at 20 µM | recombinant SENP8, Nedd8 substrate fluorescence; in the data active means inhibition mostly above about 40%, no sharp cut-off; inactive means mostly below about 27%
# Target sequence (Q96LD8 whole entry, looked up): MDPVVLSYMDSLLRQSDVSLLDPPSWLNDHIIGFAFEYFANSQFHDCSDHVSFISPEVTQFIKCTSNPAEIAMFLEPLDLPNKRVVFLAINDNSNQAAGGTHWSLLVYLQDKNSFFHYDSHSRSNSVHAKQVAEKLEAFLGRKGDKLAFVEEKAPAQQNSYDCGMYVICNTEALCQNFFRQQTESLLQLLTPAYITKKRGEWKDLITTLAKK
# SENP7 inh: blocks the human protease SENP7; hit rate 1.5% among 330,000; Q9BQF6; inhibition, % at 5 µM; recombinant SENP7, Z-RLRGG-aminoluciferin luminescence, 40 min;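 active means inhibition above about 50% at the single test dose, limit read from the data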;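 further: plate controls were DMSO with enzyme for no effect and no enzyme buffer wells for full effect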
# SENP8 block-2: inhibitors of human SENP8 protease | hit rate 1.2% among 330,000 | purified SENP8, Z-RLRGG-aminoluciferin cleavage, luminescence | Q96LD8 | inhibition, % at 10 µM; in the data active means inhibition above about 50%
# SENP8 conf: SENP8 (human) inhibition, single concentration confirmation; shares compounds with SENP8 block-1; purified SENP8, Nedd8-AMC/pro-Nedd8 cleavage fluorescence, 30 min; inhibition, % at 25 µM; hit rate 15% among 1,400; AID 624319; in the data active means inhibition mostly above about 39%, no sharp cut-off; inactive means mostly below about 34%
# * = called active by the depositor; nt = not tested or not shown.
SMILES,SENP1 FRET inh,NRP1-CendR mod,SENP6 inh,SENP8 block-1,SENP7 inh,SENP8 block-2,SENP8 conf
O=C(C(=Cc1ccc(O)cc1)c1ccccc1)c1ccccc1,-2,3,nt,13,nt,nt,nt
CC(=O)OC1CCC2(C)C(=CCC3C2CCC2(C)C3CC3OC4(CCC(C)CN4)C(C)C32)C1 (configuration not stated),2,4,-8,51*,4,-8,13
Cc1ccc(NC(=O)c2cccc(Oc3ccc([N+](=O)[O-])cc3)c2)c(C(=O)O)c1,2,-13,42,16,2,24,nt
COc1cccc(/C=N/Nc2snc(SC)c2C#N)c1,6,-9,37,-205,0,5,nt
O=C1CN(C(=O)NCC(=O)N[C@@H](Cc2ccccc2)C(=O)O)c2ccccc2N1,-1,10,-14,46*,-3,2,20
C[C@H](NC(=O)c1ccco1)C(=O)NNC(=O)c1ccc(F)cc1,1,5,-15,4,-13,-8,nt
c1ccc(-c2cc3ccccc3nc2N2CCCC2)cc1,2,-6,15,-420,11,-5,nt
COc1ccc2c(c1)CCc1sc(NC(=O)c3ccc(C)cc3)nc1-2,1,-8,-24,-73,-1,-6,nt
CC(=O)N(C(C)=O)c1ccc(Oc2ccc(Oc3ccc(N(C(C)=O)C(C)=O)cc3)cc2)cc1,1,16,nt,30,nt,nt,nt
COc1ccc(-c2cc(=O)[nH][nH]2)cc1,2,0,17,42*,10,2,28
CN(C)S(=O)(=O)c1cccc(NC(=O)CCNC(=O)Nc2ccccc2)c1,0,1,-4,42*,5,-4,8
Oc1ccc(N2CCN(Cc3ccc(OCCCN4CCCCC4)cc3)CC2)cc1,-6,4,9,40*,-9,-3,13
Cc1cccc(N(C)C(=O)c2cc(S(=O)(=O)N3CCc4ccccc43)cn2C)c1,0,4,-4,46*,-3,-4,-9
CCOc1ccc(Nc2cc(C)nc3ccc(C)cc23)cc1,0,8,-28,-7,-1,0,nt
C[C@H](CO)N1C[C@H](C)[C@H](CN(C)S(=O)(=O)c2cn(C)cn2)OCc2cnnn2CCCC1=O,0,3,nt,-1,nt,nt,nt
O=C(/C=C/c1cccs1)c1ccc([N+](=O)[O-])cc1,1,-5,-10,50*,-5,-7,8
COc1ccc(-c2nc3ccc(C)cn3c2NCc2ccc3c(c2)OCO3)cc1,-12,5,-2,-351,-4,-12,nt
Cc1cc(C)n(-c2cc(N3CCN(S(=O)(=O)c4ccc(C)c(C)c4)CC3)ccc2[N+](=O)[O-])n1,2,2,7,44*,9,-2,13
COC(=O)C[C@H]1CC[C@H](NC(=O)Nc2ccccc2OC)[C@@H](CO)O1,0,5,nt,24,nt,nt,nt
CC(C)(C)OC(=O)N1Cc2ccccc2C[C@H]1C(=O)O,-2,0,15,40*,6,3,68*
CCSc1nc2ccccc2n1Cc1ccccc1F,-2,17,-15,19,-3,-8,nt
CCc1ccc(S(=O)(=O)NCc2ccc(C(=O)NCCN(Cc3ccccc3)C(C)C)cc2)cc1,3,5,nt,-54,nt,nt,nt
Cc1ccc(S(=O)(=O)N2[C@H](CC(=O)c3ccc(F)cc3)OC[C@@H]2C(C)C)cc1,2,0,nt,13,nt,nt,nt
COc1c(/C=N/Nc2ccc([N+](=O)[O-])cc2[N+](=O)[O-])c(C)nn1-c1ccccc1,3,16,1,62*,7,1,24
CCn1nnc2cc(C(=O)N3CCC(C(=O)OC)CC3)ccc21,12,-1,-8,-9,5,8,nt
SMILES,SENP1 FRET inh,NRP1-CendR mod,SENP6 inh,SENP8 block-1,SENP7 inh,SENP8 block-2,SENP8 conf
O=C(NC(=S)Nc1cccc2c(O)cccc12)c1ccccc1[N+](=O)[O-],-1,16,48,47*,6,35,15
CSCC[C@H](N)C(=O)N1CCC(C(=O)N[C@H](C(=O)NCc2ccccc2F)C(C)C)CC1,0,-7,-5,48*,-4,-3,-6
Cc1cccc(C)c1-n1nnnc1-c1nc2cc(Br)ccc2[nH]c1=O,-26,-17,nt,-44,nt,nt,nt
CN(C)C=Nc1c(Br)cc(Br)c2nonc12,44,-59,39,58*,12,23,45*
O=C(COc1ccccc1)NCc1cccs1,-1,5,-3,42*,-8,-9,12
CCC(CC)C(=O)N(C)c1c(C)nc2c(OCC=C(C)C)cccn12,3,-8,nt,40*,nt,nt,26
CCN(CC)CCNC(CC(=O)Nc1ccc(Cl)cc1Cl)C(=O)O (configuration not stated),0,1,-31,26,13,-7,nt
Cc1[nH]n2c(=O)cc(-c3ccc([N+](=O)[O-])cc3)nc2c1-c1ccccc1,1,7,-3,44*,1,5,19
COc1ccccc1-c1nnc(SCC(=O)O)n1-c1ccccc1,1,6,17,4,0,6,nt
CC1(C)CC(=O)C(C=Nc2ccc(Cl)cn2)=C(O)C1,-2,5,-2,-14,8,5,nt
CCOC(=O)c1nn(-c2ccccc2C)c(=O)c2c(N)scc12,2,-4,46,47*,1,-4,41
Nc1nc(-c2ccccc2)cs1,3,-7,0,14,-13,-15,nt
O=C(Nc1cccc(Cl)c1)c1ccc(NCC2CCCO2)c([N+](=O)[O-])c1 (configuration not stated),19,-53,-11,44*,-7,5,13
COc1c(O)cc2c(c1O)[C@@H]1O[C@H](CO)[C@@H](O)[C@H](O)C1OC2=O (some centres not stated),1,-5,-9,43*,-5,-2,13
CC(C)COC(=O)N1CCCCC1c1cc(C(=O)NCc2ccc(F)cc2)no1 (configuration not stated),2,6,nt,14,nt,nt,nt
CC1=C(C(=O)N(C)C)CC(CC(=O)NC(c2ccccc2)c2ccccc2)C(=O)N1CCCN1CCCC1=O (configuration not stated),1,2,nt,6,nt,nt,nt
COc1ccc(Cc2c(-c3cccc(Br)c3)nc3c(C)cc(Br)cn23)c(C)c1,-1,-6,nt,-71,nt,nt,nt
